Test results published in publication PMC7502533 (ACS chemical biology, 2020).

How the values were obtained:
Chmp1b = Chmp1b recruitment to damaged endosomes; type: cell-based
TFEB = TFEB nuclear accumulation; type: cell-based; details: for nuclear translocation of TFEB: percentage of cells displaying TFEB nuclear accumulation, biological duplicates
How it was run: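 HeLa and Neuro-2a cells were treated with the CPP combined with an endosome-priming small molecule, or with LLOME. TFEB localization was then followed over time until the protein returned to a cytoplasmic distribution.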

[1] = test system: Neuro-2a and HeLa cell lines; assay: Endocytic uptake of AF488-labelled probes by flow cytometry; type: cell-based; details: AF488-H1 added after reagent treatment, biological duplicates
Neuro-2a and HeLa = assay: Recovery of LysoTracker Green staining; type: cell-based; details: cell line not specified; biological triplicates
How it was run: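 HeLa and Neuro-2a cells were exposed to the delivery agent, or LLOME as the reference, then washed. LysoTracker was added at increasing intervals after washing, and lysosomal staining was followed over time to find when it returned to the untreated level.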

Galectin-3 (Gal3) = assay: Gal3 recruitment to damaged endosomes; type: cell-based
[2] = cells incubated with reagent, washed and imaged, biological duplicates

Row | SMILES | toxicity to cells of cell penetration (cells) | Chmp1b recruitment (Chmp1b; Neuro-2a) | number of Chmp1b puncta (Chmp1b; [2]) | additional time to return to a cytoplasmic TFEB distribution (TFEB; after the initial 3h, biological triplicates) | time TFEB nuclear accumulation is steady or rising after treatment (TFEB; biological triplicates) | nuclear translocation of TFEB (TFEB) | uptake of H1 [1] | recovery time of LysoTracker staining (Neuro-2a and HeLa) | Gal3 recruitment (Galectin-3 (Gal3); Neuro-2a) | Gal3 distribution / puncta (Galectin-3 (Gal3); [2])
1 | COC(=O)[C@H](CC(C)C)NC(=O)[C@@H](N)CC(C)C [LLOME, L-leucyl-L-leucine methyl ester] | delayed loss of viability | did not trigger | trigger the recruitment of Chmp1b and Gal3 | 9 h | 3 h | triggered the nuclear translocation of TFEB | stimulated | 8 h | did not trigger | trigger the recruitment of Chmp1b and Gal3
2 | CO/C1=C\C(C)=C\[C@@H](C)[C@@H](O)[C@@H](C)C/C(C)=C/C=C/[C@H](OC)[C@@H]([C@@H](C)[C@@H](O)[C@H](C)[C@@]2(O)C[C@@H](O)[C@H](C)[C@@H](C(C)C)O2)OC1=O [bafilomycin] |  |  |  |  |  | positive control |  |  |  | 
